Data on 15 compounds can be found in ChEMBL document CHEMBL2380224, “Fragment-based ligand design of novel potent inhibitors of tankyrases” (J Med Chem, 2013).

In data set [1] the target is T1, Poly [ADP-ribose] polymerase tankyrase-2 (Homo sapiens, UniProt Q9H2K2).
T1 sequence (Q9H2K2 whole entry): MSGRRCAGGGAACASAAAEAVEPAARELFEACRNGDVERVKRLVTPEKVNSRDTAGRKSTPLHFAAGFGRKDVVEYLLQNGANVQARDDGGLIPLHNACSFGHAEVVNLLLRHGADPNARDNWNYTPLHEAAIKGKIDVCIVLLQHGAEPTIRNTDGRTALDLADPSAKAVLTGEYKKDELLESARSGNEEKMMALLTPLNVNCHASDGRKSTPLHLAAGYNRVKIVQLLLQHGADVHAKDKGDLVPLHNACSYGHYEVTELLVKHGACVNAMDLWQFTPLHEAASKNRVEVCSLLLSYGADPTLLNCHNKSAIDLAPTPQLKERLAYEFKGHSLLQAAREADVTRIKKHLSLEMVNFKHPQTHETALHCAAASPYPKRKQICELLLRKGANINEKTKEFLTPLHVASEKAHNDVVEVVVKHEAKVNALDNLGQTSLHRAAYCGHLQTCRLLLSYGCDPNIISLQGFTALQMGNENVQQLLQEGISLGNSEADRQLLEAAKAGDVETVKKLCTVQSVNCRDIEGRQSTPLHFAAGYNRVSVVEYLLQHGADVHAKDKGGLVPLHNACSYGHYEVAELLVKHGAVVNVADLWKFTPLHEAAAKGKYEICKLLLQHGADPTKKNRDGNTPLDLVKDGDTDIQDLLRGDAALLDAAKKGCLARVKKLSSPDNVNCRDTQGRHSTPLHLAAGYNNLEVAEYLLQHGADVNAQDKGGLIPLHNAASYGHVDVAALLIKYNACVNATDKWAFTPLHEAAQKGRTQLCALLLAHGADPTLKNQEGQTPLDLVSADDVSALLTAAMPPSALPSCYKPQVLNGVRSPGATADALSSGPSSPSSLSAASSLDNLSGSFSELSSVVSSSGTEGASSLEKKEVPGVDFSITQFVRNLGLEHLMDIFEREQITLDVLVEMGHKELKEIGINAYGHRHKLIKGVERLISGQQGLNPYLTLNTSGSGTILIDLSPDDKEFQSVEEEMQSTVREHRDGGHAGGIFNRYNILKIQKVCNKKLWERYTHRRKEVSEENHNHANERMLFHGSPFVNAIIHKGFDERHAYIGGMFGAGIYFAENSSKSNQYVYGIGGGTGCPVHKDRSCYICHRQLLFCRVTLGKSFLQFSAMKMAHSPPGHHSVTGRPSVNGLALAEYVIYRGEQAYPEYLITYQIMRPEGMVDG
As to the kind of experiment: Inhibition of auto-PARsylation of GST-tagged TNKS2 PARP domain (947 to 1162) (unknown origin) expressed in Escherichia coli BL21(DE3) after 2 hrs by LC/MS analysis.

Data set [2] deals with T2, Poly [ADP-ribose] polymerase tankyrase-2 (Homo sapiens) (UniProt Q9H2K2).
T2 sequence (whole entry): T1 sequence (Q9H2K2 whole entry)
As to the kind of experiment: Binding affinity to TNKS2 PARP domain (947 to 1162) (unknown origin) expressed in Escherichia coli BL21(DE3) assessed as thermal stabilization at 125 uM by differential scanning flourimetric analysis. An outline of the steps:
(§1)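 DSF dose−response. TNKS2 at 0.2 mg/mL with SYPRO Orange (5×). Compounds were serially diluted in 100% DMSO at 50× the assay concentration. Chymotrypsin (1/100 TNKS2 mass equivalents) was added to the protein–dye mix just before the run. Scanned 25−80 °C at about 2 °C/min, ex 490/em 575 nm, and Tm shift was taken against the DMSO control.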

The target in data set [3] is T1, Poly [ADP-ribose] polymerase tankyrase-2. As to the kind of experiment: Binding affinity to 6His-tagged TNKS2 PARP domain (947 to 1162) (unknown origin) expressed in Escherichia coli BL21(DE3) by surface plasmon resonance analysis. An outline of the steps: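 SPR on a Biacore instrument. Running buffer: 20 mM PBS pH 7.4, 0.05% Tween20, 2% DMSO. His-tagged TNKS2 (20 μg/mL in 20 mM PBS pH 7.4) was capture-coupled at 10 μL/min onto a Ni²⁺/NHS doubly preactivated NTA chip, to a target of 5000 RU.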

Data set [4] can be described thus: Thermodynamic solubility of the compound in pION buffer at 500 uM after 18 hrs at pH 4.0 by UV-spectrophotometric analysis. Format: physicochemical. The conditions noted are these: read-out: Therm_solubility. An outline of the steps: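 A 50 mM DMSO stock was diluted into pH 4.0 pION buffer (final 500 μM test compound) and incubated sealed for 18 h. Samples were vacuum filtered, discarding the first filtrate used to wet the filter. Filtrate was mixed 1:1 with 1-propanol for UV read-out.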

For data set [5], the target named is T3, Protein mono-ADP-ribosyltransferase TIPARP (Homo sapiens) (UniProt Q7Z3E1).
T3 sequence (whole entry): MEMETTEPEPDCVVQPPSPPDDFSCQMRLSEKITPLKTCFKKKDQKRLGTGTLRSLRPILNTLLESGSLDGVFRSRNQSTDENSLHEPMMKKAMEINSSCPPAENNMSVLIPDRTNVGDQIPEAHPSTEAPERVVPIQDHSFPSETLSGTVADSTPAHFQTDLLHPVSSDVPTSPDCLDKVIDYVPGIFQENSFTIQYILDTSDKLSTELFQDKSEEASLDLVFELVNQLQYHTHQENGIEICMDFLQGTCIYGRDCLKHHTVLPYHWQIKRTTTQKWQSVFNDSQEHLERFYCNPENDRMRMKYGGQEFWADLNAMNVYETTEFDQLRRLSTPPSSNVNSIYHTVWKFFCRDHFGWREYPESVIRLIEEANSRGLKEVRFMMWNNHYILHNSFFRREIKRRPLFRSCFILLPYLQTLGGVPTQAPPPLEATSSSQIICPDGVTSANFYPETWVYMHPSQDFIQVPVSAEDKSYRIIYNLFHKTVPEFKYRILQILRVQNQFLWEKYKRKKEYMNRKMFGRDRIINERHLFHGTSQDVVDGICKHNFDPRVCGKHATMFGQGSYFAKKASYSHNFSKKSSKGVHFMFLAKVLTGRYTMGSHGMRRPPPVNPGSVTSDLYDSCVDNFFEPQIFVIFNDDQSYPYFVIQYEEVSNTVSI
As to the kind of experiment: Inhibition of PARP7 (unknown origin) at 10 uM relative to control.

Data set [6] deals with T4, Protein mono-ADP-ribosyltransferase PARP11 (Homo sapiens) (UniProt Q9NR21).
T4 sequence (whole entry): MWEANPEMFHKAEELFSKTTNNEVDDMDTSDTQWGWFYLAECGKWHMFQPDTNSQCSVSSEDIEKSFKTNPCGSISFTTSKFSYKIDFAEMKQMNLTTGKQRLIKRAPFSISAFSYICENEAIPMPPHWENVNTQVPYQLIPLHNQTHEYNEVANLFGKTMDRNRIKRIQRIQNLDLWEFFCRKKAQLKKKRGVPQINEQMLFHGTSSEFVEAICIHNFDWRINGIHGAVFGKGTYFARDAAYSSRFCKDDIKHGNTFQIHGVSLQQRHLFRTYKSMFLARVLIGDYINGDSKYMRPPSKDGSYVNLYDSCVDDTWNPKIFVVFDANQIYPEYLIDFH
As to the kind of experiment: Inhibition of PARP11 (unknown origin) at 10 uM relative to control.

In data set [7] the target is T2, Poly [ADP-ribose] polymerase tankyrase-2 (Homo sapiens). As to the kind of experiment: Binding affinity to TNKS2 PARP domain (947 to 1162) (unknown origin) expressed in Escherichia coli BL21(DE3) assessed as thermal stabilization at 1 mM by differential scanning flourimetric analysis. An outline of the steps: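 Fragment screen by DSF. TNKS2 at 0.2 mg/mL with SYPRO Orange (5×). Compound added from 50 mM DMSO stocks, giving final 1 mM and 2% DMSO; DMSO controls on each plate. Scanned 25−80 °C at about 2 °C/min, fluorescence ex 490/em 575 nm. Curves inspected visually; Tm fitted to sigmoidal transitions.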

The target is the same in data set [8]. As to the kind of experiment: Binding affinity to TNKS2 PARP domain (947 to 1162) (unknown origin) expressed in Escherichia coli BL21(DE3) assessed as thermal stabilization by differential scanning flourimetric analysis. The gist of the method:
as §1

The target of data set [9] is Protein mono-ADP-ribosyltransferase PARP6 (Homo sapiens, UniProt Q2NL67). As to the kind of experiment: Inhibition of PARP6 (unknown origin).
Sequence of Protein mono-ADP-ribosyltransferase PARP6 (Q2NL67 whole entry): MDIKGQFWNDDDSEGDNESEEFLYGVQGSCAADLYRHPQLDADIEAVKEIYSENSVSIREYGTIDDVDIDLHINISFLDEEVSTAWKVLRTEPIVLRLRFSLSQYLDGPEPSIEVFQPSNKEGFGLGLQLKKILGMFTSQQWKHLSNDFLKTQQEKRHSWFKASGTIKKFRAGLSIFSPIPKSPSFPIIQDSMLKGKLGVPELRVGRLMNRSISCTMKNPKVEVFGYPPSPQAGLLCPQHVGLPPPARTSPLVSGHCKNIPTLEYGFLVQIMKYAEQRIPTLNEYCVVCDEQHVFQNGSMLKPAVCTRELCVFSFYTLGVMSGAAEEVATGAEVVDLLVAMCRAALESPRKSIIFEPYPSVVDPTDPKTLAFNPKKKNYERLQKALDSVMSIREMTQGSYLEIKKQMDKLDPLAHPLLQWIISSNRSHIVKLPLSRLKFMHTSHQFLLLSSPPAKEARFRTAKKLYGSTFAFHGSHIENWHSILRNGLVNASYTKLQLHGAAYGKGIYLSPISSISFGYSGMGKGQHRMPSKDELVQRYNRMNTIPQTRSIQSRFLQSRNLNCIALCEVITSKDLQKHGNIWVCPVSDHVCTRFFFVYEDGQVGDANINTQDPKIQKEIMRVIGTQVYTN

In brackets after ≈: the same amount, converted by molar mass.

For the compound `COCCNC(=O)c1ccc(-c2ccc3c(C)cc(=O)[nH]c3c2)c(Cl)c1`, half-maximal inhibition in [1] (IC50) required 9 nM. The ΔTm (usually the shift of the melting midpoint relative to a reference) in [2] came to 10.1 °C. Moreover, in data set [3], binding was put at a Kd of 16 nM.
`Cc1cc(=O)[nH]c2cc(-c3ccc(C(=O)O)cc3Cl)ccc12`: the solubility thermodynamic at 18 h, 500 µM in [4] worked out at 4.3 µg/mL (≈ 13.7 µM). Also, in data set [1], the 50% inhibitory concentration (IC50) (usually the midpoint of a concentration-inhibition curve) came out at 21 nM. Besides, the ΔTm in data set [2] came to 7.4 °C.
On to `Cc1cc(=O)[nH]c2cc(-c3ccc(N)cc3Cl)ccc12`, for which half-maximal inhibition in data set [1] (IC50) was put at 39 nM. Further, the ΔTm in [2] was determined as 9.4 °C. Besides, the Kd (usually the free concentration of one partner at which half of the binding sites on the other are occupied at equilibrium, for simple one-to-one binding) in [3] is 39 nM.
As to `Cc1cc(=O)[nH]c2cc(-c3ccccc3)ccc12`, the solubility thermodynamic at 18 h, 500 µM in data set [4] was determined as 0.65 µg/mL (≈ 2.76 µM). In addition, the IC50 in [1] turned out to be 180 nM. In addition, in [2], the ΔTm amounted to 3.2 °C. The compound further registered a Kd in [3] of 900 nM.
`O=C(c1cc(Cc2n[nH]c(=O)c3ccccc23)ccc1F)N1CCN(C(=O)C2CC2)CC1`: the values for the inhibition in data set [5] and in data set [6] were 84% and 72%, respectively.
As for `Cc1cc(=O)[nH]c2ccccc12`, the IC50 in data set [1] turned out to be 12000 nM. In data set [7], the ΔTm was determined as 1.1 °C.
For the compound `Oc1ccc2ccccc2n1`, the half-maximal inhibitory concentration (IC50) in data set [1] is > 20000 nM.
For `O=c1[nH]nc(Cl)c2ccccc12`, in [8], the Activity result is “Dose-dependent effect”. The ΔTm in data set [7] worked out at 1.3 °C.
For the compound `Cc1cc(=O)[nH]c2cc(-c3cccc(F)c3)ccc12`, in data set [1], the IC50 came out at 150 nM. In addition, the ΔTm in data set [2] came to 4.4 °C.
`Cc1cc(=O)[nH]c2cc(-c3ccc(C(=O)NCCN4CCOCC4)cc3Cl)ccc12`: the solubility thermodynamic at 18 h, 500 µM in [4] is 42.6 µg/mL (≈ 100 µM). In data set [1], this compound came in with an IC50 of 22 nM. Besides, the ΔTm in data set [2] was 9.9 °C. For the same compound, in data set [3], the Kd turned out to be 18 nM.
As to `Cc1cc(=O)[nH]c2ccc(-c3ccccc3)cc12`, in data set [1], the IC50 is > 20000 nM. Also, the ΔTm in [2] is 0.6 °C.
Consider `Cc1cc(=O)[nH]c2cc(-c3ccccc3Cl)ccc12`, for which the solubility thermodynamic at 18 h, 500 µM in data set [4] was < 0.1 µg/mL. In addition, the IC50 in data set [1] stood at 9 nM. Moreover, the ΔTm in [2] was found to be 6.3 °C. Moreover, the affinity in [3], expressed as Kd, was 57 nM.
On to `Oc1nc(-c2ccc(C(F)(F)F)cc2)nc2c1CSCC2`, for which the IC50 in [9] is > 10000 nM.
The compound `COc1ccccc1-c1ccc2c(C)cc(=O)[nH]c2c1` gave an IC50 in [1] of 1370 nM. The ΔTm in data set [2] stood at 1.5 °C.
Consider `Cc1cc(=O)[nH]c2cc(-c3ccc(F)cc3)ccc12`, for which, in [1], half-maximal inhibition (IC50) was put at 310 nM. For the same compound, in [2], the ΔTm was 3.1 °C.
